In brackets after ≈: the same amount, converted by molar mass. Activity calls are given as the source filed them. No cut-off for these calls is given here.
What was measured:
Trichoderma hamatum [1] = test: Antifungal activity against Trichoderma hamatum assessed as radial growth at 1% after 72 hrs by poison food technique of Flack relative to control; format: functional
Aspergillus niger [2] = test: Antifungal activity against Aspergillus niger assessed as radial growth at 1% after 48 hrs by poison food technique of Flack relative to control; format: functional
Trichoderma hamatum [3] = test: Antifungal activity against Trichoderma hamatum assessed as radial growth at 5% after 48 hrs by poison food technique of Flack relative to control; format: functional
In short: (§1)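 Acetone stock added to molten sterilized PDA to final 0.5–7%, plated in 90 mm dishes with compound-free plates as control. Each plate was inoculated with a 9 mm disc from a 4-day-old culture, incubated at 25 ± 1 °C, and colony diameter measured at 24 h intervals. % inhibition = (control − treatment)/control × 100; three replicates averaged.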

Aspergillus niger [4] = test: Antifungal activity against Aspergillus niger assessed as radial growth at 5% after 72 hrs by poison food technique of Flack relative to control; format: functional
Trichoderma hamatum [5] = test: Antifungal activity against Trichoderma hamatum assessed as radial growth at 7% after 24 hrs by poison food technique of Flack relative to control; format: functional; in short: as §1
Trichoderma koningii [6] = test: Antifungal activity against Trichoderma koningii assessed as radial growth at 7% after 72 hrs by poison food technique of Flack relative to control; format: functional; in short: as §1
Aspergillus niger [7] = test: Antifungal activity against Aspergillus niger assessed as radial growth at 7% after 72 hrs by poison food technique of Flack relative to control; format: functional
Trichoderma hamatum [8] = test: Antifungal activity against Trichoderma hamatum assessed as radial growth at 3% after 48 hrs by poison food technique of Flack relative to control; format: functional
Aspergillus niger [9] = test: Antifungal activity against Aspergillus niger assessed as radial growth at 7% after 48 hrs by poison food technique of Flack relative to control; format: functional
Trichoderma koningii [10] = test: Antifungal activity against Trichoderma koningii assessed as radial growth at 3% after 72 hrs by poison food technique of Flack relative to control; format: functional; in short: as §1
Aspergillus niger [11] = test: Antifungal activity against Aspergillus niger assessed as radial growth at 5% after 24 hrs by poison food technique of Flack relative to control; format: functional
Trichoderma koningii [12] = test: Antifungal activity against Trichoderma koningii assessed as radial growth at 3% after 48 hrs by poison food technique of Flack relative to control; format: functional; in short: as §1
Aspergillus niger [13] = test: Antifungal activity against Aspergillus niger assessed as radial growth at 3% after 48 hrs by poison food technique of Flack relative to control; format: functional
Aspergillus niger [14] = test: Antifungal activity against Aspergillus niger assessed as radial growth at 5% after 48 hrs by poison food technique of Flack relative to control; format: functional
Trichoderma koningii [15] = test: Antifungal activity against Trichoderma koningii assessed as radial growth at 1% after 72 hrs by poison food technique of Flack relative to control; format: functional; in short: as §1
Aspergillus niger [16] = test: Antifungal activity against Aspergillus niger assessed as radial growth at 3% after 72 hrs by poison food technique of Flack relative to control; format: functional
Aspergillus niger [17] = test: Antifungal activity against Aspergillus niger assessed as radial growth at 0.5% after 48 hrs by poison food technique of Flack relative to control; format: functional
Trichoderma koningii [18] = test: Antifungal activity against Trichoderma koningii assessed as radial growth at 3% after 24 hrs by poison food technique of Flack relative to control; format: functional; in short: as §1
Trichoderma hamatum [19] = test: Antifungal activity against Trichoderma hamatum assessed as radial growth at 0.5% after 72 hrs by poison food technique of Flack relative to control; format: functional
Trichoderma koningii [20] = test: Antifungal activity against Trichoderma koningii assessed as radial growth at 0.5% after 24 hrs by poison food technique of Flack relative to control; format: functional; in short: as §1
Trichoderma hamatum [21] = test: Antifungal activity against Trichoderma hamatum assessed as radial growth at 7% after 24 hrs by poison food technique of Flack; format: functional, organism-based
In short: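 Poisoned-food method: acetone stock mixed into molten sterilized potato dextrose agar to final 0.5, 1, 3, 5 or 7%, poured into 90 mm plates. Plates were inoculated with a 9 mm mycelial disc from a 4-day-old pure culture and incubated at 25 ± 1 °C. Colony diameter (mm) was read every 24 h; mean of three replicates.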

Trichoderma hamatum [22] = test: Antifungal activity against Trichoderma hamatum assessed as radial growth at 0.5% after 48 hrs by poison food technique of Flack relative to control; format: functional
Trichoderma koningii [23] = test: Antifungal activity against Trichoderma koningii assessed as radial growth at 5% after 72 hrs by poison food technique of Flack relative to control; format: functional; in short: as §1
Trichoderma koningii [24] = test: Antifungal activity against Trichoderma koningii; format: functional
Aspergillus niger [25] = test: Antifungal activity against Aspergillus niger assessed as radial growth at 1% after 72 hrs by poison food technique of Flack relative to control; format: functional
Trichoderma hamatum [26] = test: Antifungal activity against Trichoderma hamatum assessed as radial growth at 3% after 24 hrs by poison food technique of Flack relative to control; format: functional
Trichoderma hamatum [27] = test: Antifungal activity against Trichoderma hamatum assessed as radial growth at 5% after 24 hrs by poison food technique of Flack relative to control; format: functional; in short: as §1
Trichoderma koningii [28] = test: Antifungal activity against Trichoderma koningii assessed as radial growth at 0.5% after 72 hrs by poison food technique of Flack relative to control; format: functional; in short: as §1
Aspergillus niger [29] = test: Antifungal activity against Aspergillus niger assessed as radial growth at 0.5% after 72 hrs by poison food technique of Flack relative to control; format: functional
Aspergillus niger [30] = test: Antifungal activity against Aspergillus niger assessed as radial growth at 7% after 24 hrs by poison food technique of Flack relative to control; format: functional
Trichoderma koningii [31] = test: Antifungal activity against Trichoderma koningii assessed as radial growth at 7% after 48 hrs by poison food technique of Flack relative to control; format: functional; in short: as §1
Aspergillus niger [32] = test: Antifungal activity against Aspergillus niger assessed as radial growth at 0.5% after 24 hrs by poison food technique of Flack relative to control; format: functional
Trichoderma hamatum [33] = test: Antifungal activity against Trichoderma hamatum; format: functional
Aspergillus niger [34] = test: Antifungal activity against Aspergillus niger assessed as radial growth at 3% after 24 hrs by poison food technique of Flack relative to control; format: functional
Trichoderma hamatum [35] = test: Antifungal activity against Trichoderma hamatum assessed as radial growth at 7% after 72 hrs by poison food technique of Flack relative to control; format: functional; in short: as §1
Trichoderma koningii [36] = test: Antifungal activity against Trichoderma koningii assessed as radial growth at 1% after 24 hrs by poison food technique of Flack relative to control; format: functional; in short: as §1
Trichoderma hamatum [37] = test: Antifungal activity against Trichoderma hamatum assessed as radial growth at 0.5% after 24 hrs by poison food technique of Flack relative to control; format: functional
Aspergillus niger [38] = test: Antifungal activity against Aspergillus niger assessed as radial growth at 1% after 24 hrs by poison food technique of Flack relative to control; format: functional
Trichoderma hamatum [39] = test: Antifungal activity against Trichoderma hamatum assessed as radial growth at 1% after 24 hrs by poison food technique of Flack relative to control; format: functional
Trichoderma hamatum [40] = test: Antifungal activity against Trichoderma hamatum assessed as radial growth at 3% after 72 hrs by poison food technique of Flack relative to control; format: functional
Trichoderma koningii [41] = test: Antifungal activity against Trichoderma koningii assessed as radial growth at 5% after 24 hrs by poison food technique of Flack relative to control; format: functional; in short: as §1
Trichoderma koningii [42] = test: Antifungal activity against Trichoderma koningii assessed as radial growth at 5% after 48 hrs by poison food technique of Flack relative to control; format: functional; in short: as §1
Trichoderma hamatum [43] = test: Antifungal activity against Trichoderma hamatum assessed as radial growth at 1% after 48 hrs by poison food technique of Flack relative to control; format: functional
Aspergillus niger [44] = test: Antifungal activity against Aspergillus niger; format: functional
Trichoderma koningii [45] = test: Antifungal activity against Trichoderma koningii assessed as radial growth at 1% after 48 hrs by poison food technique of Flack relative to control; format: functional; in short: as §1

## CCOC(=O)C1=C(C)NC(=S)NC1c1ccccc1O (stereo not given)
Trichoderma hamatum [1]
  inhibition (INH): 38.22%
Aspergillus niger [2]
  inhibition (INH): 0%
Trichoderma hamatum [3]
  inhibition (INH): 100%
Aspergillus niger [4]
  inhibition (INH): 31.92%
Trichoderma hamatum [5]
  inhibition (INH): 100%
Trichoderma koningii [6]
  inhibition (INH): 91.05%
Aspergillus niger [7]
  inhibition (INH): 36.14%
Trichoderma hamatum [8]
  inhibition (INH): 80.94%
Aspergillus niger [9]
  inhibition (INH): 61.83%
Trichoderma koningii [10]
  inhibition (INH): 32.71%
Aspergillus niger [11]
  inhibition (INH): 62.46%
Trichoderma koningii [12]
  inhibition (INH): 4.18%
Aspergillus niger [13]
  inhibition (INH): 38.16%
Aspergillus niger [14]
  inhibition (INH): 50%
Trichoderma koningii [15]
  inhibition (INH): 14.37%
Aspergillus niger [16]
  inhibition (INH): 23.37%
Aspergillus niger [17]
  inhibition (INH): 0%
Trichoderma koningii [18]
  inhibition (INH): 50.39%
Trichoderma hamatum [19]
  inhibition (INH): 0%
Trichoderma koningii [20]
  inhibition (INH): 0%
Trichoderma hamatum [21]
  Activity: Active
Trichoderma hamatum [22]
  inhibition (INH): 6.18%
Trichoderma koningii [23]
  inhibition (INH): 88.33%
Trichoderma koningii [24]
  MIC: 0.025 µg/mL (≈ 0.0855 µM)
Aspergillus niger [25]
  inhibition (INH): 0%
Trichoderma hamatum [26]
  inhibition (INH): 81.13%
Trichoderma hamatum [27]
  inhibition (INH): 100%
Trichoderma koningii [28]
  inhibition (INH): 0%
Aspergillus niger [29]
  inhibition (INH): 0%
Aspergillus niger [30]
  inhibition (INH): 62.46%
Trichoderma koningii [31]
  inhibition (INH): 93.75%
Aspergillus niger [32]
  inhibition (INH): 0%
Trichoderma hamatum [33]
  MIC: 0.025 µg/mL (≈ 0.0855 µM)
Aspergillus niger [34]
  inhibition (INH): 54.95%
Trichoderma hamatum [35]
  inhibition (INH): 98.35%
Trichoderma koningii [36]
  inhibition (INH): 12.35%
Trichoderma hamatum [37]
  inhibition (INH): 26.41%
Aspergillus niger [38]
  inhibition (INH): 20.12%
Trichoderma hamatum [39]
  inhibition (INH): 49.73%
Trichoderma hamatum [40]
  inhibition (INH): 76.44%
Trichoderma koningii [41]
  inhibition (INH): 100%
Trichoderma koningii [42]
  inhibition (INH): 91.4%
Trichoderma hamatum [43]
  inhibition (INH): 51.46%
Aspergillus niger [44]
  MIC: 0.025 µg/mL (≈ 0.0855 µM)
Trichoderma koningii [45]
  inhibition (INH): 0%

## CCOC(=O)C1=C(C)NC(=O)NC1c1ccc(N(C)C)cc1 (stereo not given)
Trichoderma hamatum [1]
  inhibition (INH): 0%
Aspergillus niger [2]
  inhibition (INH): 47.25%
Trichoderma hamatum [3]
  inhibition (INH): 93.38%
Aspergillus niger [4]
  inhibition (INH): 88.42%
Trichoderma hamatum [5]
  inhibition (INH): 100%
Trichoderma koningii [6]
  inhibition (INH): 80%
Aspergillus niger [7]
  inhibition (INH): 100%
Trichoderma hamatum [8]
  inhibition (INH): 75.31%
Aspergillus niger [9]
  inhibition (INH): 100%
Trichoderma koningii [10]
  inhibition (INH): 59.58%
Aspergillus niger [11]
  inhibition (INH): 100%
Trichoderma koningii [12]
  inhibition (INH): 64.51%
Aspergillus niger [13]
  inhibition (INH): 75%
Aspergillus niger [14]
  inhibition (INH): 87.5%
Trichoderma koningii [15]
  inhibition (INH): 48.29%
Aspergillus niger [16]
  inhibition (INH): 74.11%
Aspergillus niger [17]
  inhibition (INH): 41.66%
Trichoderma koningii [18]
  inhibition (INH): 84%
Trichoderma hamatum [19]
  inhibition (INH): 0%
Trichoderma koningii [20]
  inhibition (INH): 4%
Trichoderma hamatum [21]
  Activity: Active
Trichoderma hamatum [22]
  inhibition (INH): 0%
Trichoderma koningii [23]
  inhibition (INH): 79.15%
Trichoderma koningii [24]
  MIC: 0.025 µg/mL (≈ 0.0824 µM)
Aspergillus niger [25]
  inhibition (INH): 46.4%
Trichoderma hamatum [26]
  inhibition (INH): 77.38%
Trichoderma hamatum [27]
  inhibition (INH): 84.2%
Trichoderma koningii [28]
  inhibition (INH): 45.53%
Aspergillus niger [29]
  inhibition (INH): 35.69%
Aspergillus niger [30]
  inhibition (INH): 100%
Trichoderma koningii [31]
  inhibition (INH): 87.09%
Aspergillus niger [32]
  inhibition (INH): 38.28%
Trichoderma hamatum [33]
  MIC: 0.025 µg/mL (≈ 0.0824 µM)
Aspergillus niger [34]
  inhibition (INH): 100%
Trichoderma hamatum [35]
  inhibition (INH): 93.82%
Trichoderma koningii [36]
  inhibition (INH): 9.36%
Trichoderma hamatum [37]
  inhibition (INH): 0%
Aspergillus niger [38]
  inhibition (INH): 42.85%
Trichoderma hamatum [39]
  inhibition (INH): 0%
Trichoderma hamatum [40]
  inhibition (INH): 73.04%
Trichoderma koningii [41]
  inhibition (INH): 100%
Trichoderma koningii [42]
  inhibition (INH): 87.09%
Trichoderma hamatum [43]
  inhibition (INH): 0%
Aspergillus niger [44]
  MIC: 0.35 µg/mL (≈ 1.15 µM)
Trichoderma koningii [45]
  inhibition (INH): 48.38%

Reference: ChEMBL document CHEMBL1152173, “Synthesis and in vitro evaluation of the antifungal activities of dihydropyrimidinones” (2008)
